ChEMBL document CHEMBL4406918, “Inhibitory Effects of Multivalent Polypeptides on the Proliferation and Metastasis of Breast Cancer Cells” (ACS Med Chem Lett, 2019)
Calls of active or inactive are those of the source. No cut-off for these calls is given here.

Columns and labels:
[1] = Toxicity in BALB/c mouse xenografted with mouse 4T1 cells assessed as change in body weight at 10 mg/kg administered intratumorally and measured after 24 days; format: organism-based; conditions: in vivo, other, 576 h
How it was run: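 BALB/c mice bearing subcutaneous 4T1 tumours received 6 doses of 10 mg/kg, with equal YSL-monomer molar amounts across compounds and saline as control. Tumour volume growth curves and body weights were tracked. Mean ± SD, n = 5.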

[2] = test system: 4T1; assay: Induction of apoptosis in mouse 4T1 cells assessed as viable cells at 0.4 mM incubated for 24 hrs by Annexin V-FITC/PI based FACS analysis (reference value: 92.2%); format: functional; conditions: 4T1, 24 h, read-out: Activity
[3] = test system: 4T1; assay: Induction of apoptosis in mouse 4T1 cells at 0.4 mM incubated for 24 hrs by PI staining based inverted microscopic method; format: functional, cell-based
How it was run: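 Live–dead staining of 4T1 cells after 24 h exposure to 0.4 mM, read by PI staining. A 0.8 mM level was also examined.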

[4] = test system: 4T1; assay: Antitumour activity against mouse 4T1 cells xenografted in BALB/c mouse assessed as increase in number of TUNEL positive cells at 10 mg/kg administered intratumorally and measured after 24 days by H and E staining based inverted optical microscopic method; format: functional, organism-based
How it was run: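 BALB/c mice bearing subcutaneous 4T1 tumours received 6 doses at 10 mg/kg body weight, matched for YSL monomer molar amount, with saline as control. Tumour sections were stained for H&E, CD31, Ki-67 and TUNEL. n = 5.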

[5] = test system: 4T1; assay: Antitumour activity against mouse 4T1 cells xenografted in BALB/c mouse assessed as reduction in number of lung tumor metastatic nodules at 10 mg/kg administered intratumorally and measured after 24 days by H and E staining based inverted optical microscopic method; format: functional, organism-based
How it was run: (§1)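 After 6 doses of 10 mg/kg to 4T1 tumour-bearing BALB/c mice (saline control), lungs were photographed whole and examined histopathologically for the number and size of metastatic nodules.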

[6] = test system: 4T1; assay: Antitumour activity against mouse 4T1 cells xenografted in BALB/c mouse assessed as reduction in size of lung tumor metastatic nodules at 10 mg/kg administered intratumorally and measured after 24 days by H and E staining based inverted optical microscopic method; format: functional, organism-based; how it was run: as §1
[7] = test system: 4T1; assay: Induction of cell cycle arrest in mouse 4T1 cells assessed as accumulation at G0/G1 phase at 0.4 mM incubated for 24 hrs by PI staining based flow cytometric analysis (reference value: 37.78%); format: functional
[8] = test system: 4T1; assay: Induction of apoptosis in mouse 4T1 cells assessed as necrotic cells at 0.4 mM incubated for 24 hrs by Annexin V-FITC/PI based FACS analysis (reference value: 0.47%); format: functional
[9] = test system: 4T1; assay: Antiproliferative activity against mouse 4T1 cells at 0.1 mM incubated for 24 hrs by MTT assay; format: functional, cell-based
[10] = test system: 4T1; assay: Induction of apoptosis in mouse 4T1 cells assessed as late apoptotic cells at 0.4 mM incubated for 24 hrs by Annexin V-FITC/PI based FACS analysis (reference value: 6.62%); format: functional

## COC(=O)[C@H](CCCCNC(=O)[C@H](CCCCNC(=O)[C@H](CCCCNC(=O)[C@H](CC(C)C)NC(=O)[C@H](CO)NC(=O)[C@@H](N)Cc1ccc(O)cc1)NC(=O)[C@H](CC(C)C)NC(=O)[C@H](CO)NC(=O)[C@@H](N)Cc1ccc(O)cc1)NC(=O)[C@H](CCCCNC(=O)[C@H](CC(C)C)NC(=O)[C@H](CO)NC(=O)[C@@H](N)Cc1ccc(O)cc1)NC(=O)[C@H](CC(C)C)NC(=O)[C@H](CO)NC(=O)[C@@H](N)Cc1ccc(O)cc1)NC(=O)[C@H](CCCCNC(=O)[C@H](CCCCNC(=O)[C@H](CC(C)C)NC(=O)[C@H](CO)NC(=O)[C@@H](N)Cc1ccc(O)cc1)NC(=O)[C@H](CC(C)C)NC(=O)[C@H](CO)NC(=O)[C@@H](N)Cc1ccc(O)cc1)NC(=O)[C@H](CCCCNC(=O)[C@H](CC(C)C)NC(=O)[C@H](CO)NC(=O)[C@@H](N)Cc1ccc(O)cc1)NC(=O)[C@H](CC(C)C)NC(=O)[C@H](CO)NC(=O)[C@@H](N)Cc1ccc(O)cc1
[1]
  Activity: Non-Toxic
[2]
  viability at 400 µM: 37.5%
[3]
  Activity: Active
[4]
  Activity: Active
[5]
  Activity: Active
[6]
  Activity: Active
[7]
  Activity: 44.44%
[8]
  Activity: 2.41%
[9]
  Activity: inactive
[10]
  Activity: 56.2%
